Values belong to the molecule of their own block, whether it stands above or below them.
Tests used:
[1] = test system: CCRF-CEM; assay: Cytotoxic activity against human acute lymphoblastic leukemia (CCRF-CEM) cell line; format: functional, cell-based
[2] = test system: HT-29; assay: Cytotoxic activity against colon adenocarcinoma (HT-29) cell line; format: functional, cell-based, Homo sapiens
Outline: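 HT-29 colon adenocarcinoma cells in McCoy's 5A with 10% FCS, glutamine and penicillin/streptomycin, about 10 000 cells/well. After a 4 h preincubation, cells were exposed to compound (DMSO up to 0.5% final) for 72 h at 37 °C, 5% CO2. Readout was SRB assay. IC50 from dose-response curves; mean of at least three independent experiments run in duplicate.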

[3] = Ratio of IC50 values was calculated by IC50 cytidine incorporation/IC50 cell proliferation; format: functional
Outline: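 Ratio of the [14C]cytidine-incorporation IC50 to the cell-proliferation IC50, both measured in Burkitt's lymphoma cells.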

[4] = (§1) Percentage of cells in G2-M cell cycle phase of lymphoma cells after 48 hr treatment; format: functional, Homo sapiens
[5] = (§2) Percentage of cells in G1 cell cycle phase of lymphoma cells after 48 hr treatment; format: functional, Homo sapiens
[6] = (§3) Percentage of cells in G2-M cell cycle phase of lymphoma cells after 24 hr treatment; format: functional, Homo sapiens
[7] = Inhibition of cell proliferation in Burkitt's lymphoma cells; format: functional, cell-based, Homo sapiens
[8] = (§4) Percentage of cells in S cell cycle phase of lymphoma cells after 24 hr treatment; format: functional, Homo sapiens
[9] = (§5) Percentage of cells in G1 cell cycle phase of lymphoma cells after 24 hr treatment; format: functional, Homo sapiens
[10] = (§6) Percentage of cells in S cell cycle phase of lymphoma cells after 48 hr treatment; format: functional, Homo sapiens
[11] = Inhibition of [14C]-cytidine incorporation into DNA in Burkitt''s lymphoma cells; format: functional, cell-based, Homo sapiens
Outline: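 Intact exponentially growing Burkitt's lymphoma cells, (1-2)×10^6/mL, incubated with compound at 37 °C for 90 min, then 0.7 μCi [14C]cytidine added. Cells TCA-precipitated and RNase-treated in Tris-HCl pH 8 for 2 h at 37 °C, then reprecipitated with TCA. Pellet dissolved in NaOH and counted by scintillation. IC50 is the mean of two experiments run in duplicate.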

[12] = test system: MX1; assay: Inhibition of cell proliferation of human breast MXI tumor xenograft in colony forming assay; format: functional, cell-based
[13] = test system: CXF1103; assay: Inhibition of cell proliferation of human colon CXF1103 tumor xenograft in colony forming assay; format: functional, cell-based
[14] = test system: MCF7; assay: Inhibition of cell proliferation of human breast MCF7X tumor xenograft in colony forming assay; format: functional, cell-based
[15] = test system: LXFL 529; assay: Inhibition of cell proliferation of human lung large cell LXFL529 tumor xenograft in colony forming assay; format: functional, cell-based
[16] = test system: PAXF546; assay: Inhibition of cell proliferation of human pancreas PAXF546 tumor xenograft in colony forming assay; format: functional, cell-based
[17] = test system: LXFS538; assay: Inhibition of cell proliferation of human lung small cell LXFS538 tumor xenograft in colony forming assay; format: functional, cell-based
[18] = test system: CXF280; assay: Inhibition of cell proliferation of human colon CXF280 tumor xenograft in colony forming assay; format: functional, cell-based
[19] = test system: MEXF989; assay: Inhibition of cell proliferation of human melanoma MEXF989 tumor xenograft in colony forming assay; format: functional, cell-based
[20] = test system: MEXF276L; assay: Inhibition of cell proliferation of human melanoma MEXF276L tumor xenograft in colony forming assay; format: functional, cell-based
[21] = test system: PAXF736; assay: Inhibition of cell proliferation of human pancreas PAXF736 tumor xenograft in colony forming assay; format: functional, cell-based
[22] = test system: HT-29; assay: Inhibition of cell proliferation of human colon HT-29X tumor xenograft in colony forming assay; format: functional, cell-based
[23] = test system: lymphoma; assay: as §1; format: functional; conditions: Homo sapiens
[24] = test system: lymphoma; assay: as §2; format: functional; conditions: Homo sapiens
[25] = test system: lymphoma; assay: as §3; format: functional; conditions: Homo sapiens
[26] = Mean IC50 value of the compound; format: functional
Outline: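 Geometric mean of clonogenic soft-agar IC50 values across the tumor xenografts tested: 10 raised to the mean of log IC50 over all xenografts.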

[27] = test system: lymphoma; assay: as §4; format: functional; conditions: Homo sapiens
[28] = test system: lymphoma; assay: as §5; format: functional; conditions: Homo sapiens
[29] = test system: lymphoma; assay: as §6; format: functional; conditions: Homo sapiens
[30] = test system: CXF158; assay: Inhibition of cell proliferation of human colon CXF158 tumor xenograft in colony forming assay; format: functional, cell-based
[31] = test system: OVXF1023 cell line; assay: Inhibition of cell proliferation of human ovary OVXF1023 tumor xenograft in colony forming assay; format: functional, cell-based, Female gonad
[32] = test system: RXF 423; assay: Inhibition of cell proliferation of human renal RXF423 tumor xenograft in colony forming assay; format: functional, cell-based
[33] = test system: OVXF1353 cell line; assay: Inhibition of cell proliferation of human ovary OVXF1353 tumor xenograft in colony forming assay; format: functional, cell-based, Female gonad

Molecule: C/C(=N\N=C(/S)N1CC2CCC(CC2)C1)c1ccncn1
IC50 ([1]; Homo sapiens, CCRF-CEM): 20 nM
IC50 ([2]; Homo sapiens, HT-29): 50 nM

Molecule: C/C(=N\N=C(/S)N1CC2CCC(CC2)C1)c1cnccn1
IC50 ([1]; Homo sapiens, CCRF-CEM): 11 nM
IC50 ([2]; Homo sapiens, HT-29): 11 nM

Molecule: Copper(II) Complex
IC50 ([1]; ccrf-cem): 300 nM
IC50 ([2]; ht-29): 1510 nM

Molecule: N-[(1E)-1-(6-methylpyridazin-3-yl)ethylidene]-3-azabicyclo[3.2.2]nonane-3-carbohydrazonothioic acid.chloro Cu(II)complex
IC50 ([1]; ccrf-cem): 130 nM
IC50 ([2]; ht-29): 870 nM

Molecule: N-[(1E)-1-pyrazin-2-ylethylidene]-3-azabicyclo[3.2.2]nonane-3-carbohydrazonothioic acid.chloro Cu(II)complex
IC50 ([1]; ccrf-cem): < 10 nM
IC50 ([2]; ht-29): < 10 nM

Molecule: N-[(1E)-1-pyrimidin-4-ylethylidene]-3-azabicyclo[3.2.2]nonane-3-carbohydrazonothioic acid.chloro Cu(II)complex
IC50 ([1]; ccrf-cem): < 10 nM
IC50 ([2]; ht-29): < 10 nM

The next lines start with results.

IC50 [11]: 37200 nM
Molecule: NC(=O)NO [HYDROXYUREA]
IC50 ratio [3]: 0.26
Activity [4]: 19.52%
Activity [5]: 21.27%
Activity [6]: 11.9%
IC50 ([7]; Homo sapiens): 140000 nM
Activity [8]: 38.22%
Activity [9]: 48.2%
Activity [10]: 45.1%

IC50 [14]: 0.21 nM
IC50 [11]: 180 nM
IC50 [22]: 0.85 nM
Molecule: N-[(1E)-1-(3-methylpyrazin-2-yl)ethylidene]-3-azabicyclo[3.2.2]nonane-3-carbohydrazonothioic acid.chloro Cu(II)complex [listing 1 of 2 here]
IC50 ([1]; ccrf-cem): 6 nM
IC50 [12]: 5 nM
IC50 [13]: < 0.1 nM
IC50 [15]: < 0.1 nM
IC50 [7]: 6 nM
IC50 [16]: 0.56 nM
IC50 [17]: 0.22 nM
IC50 [18]: < 0.1 nM
IC50 [19]: 3 nM
IC50 [20]: 36 nM
IC50 [21]: < 0.1 nM

Mean IC50 [26]: 0.37 nM
Molecule: N-[(1E)-1-(3-methylpyrazin-2-yl)ethylidene]-3-azabicyclo[3.2.2]nonane-3-carbohydrazonothioic acid.chloro Cu(II)complex [listing 2 of 2 here]
IC50 ratio [3]: 30
Activity [23]: 9.81%
Activity [24]: 49.3%
Activity [25]: 17%
Activity [27]: 22.8%
Activity [28]: 51.9%
Activity [29]: 29.8%

IC50 [14]: < 0.1 nM
IC50 [11]: 2970 nM
IC50 [22]: 1 nM
Molecule: N-[(1E)-1-(5-methylpyrazin-2-yl)ethylidene]-3-azabicyclo[3.2.2]nonane-3-carbohydrazonothioic acid.chloro Cu(II)complex [listing 1 of 2 here]
IC50 [30]: 0.13 nM
IC50 [31]: 10 nM
IC50 ([1]; ccrf-cem): 5 nM
IC50 ([2]; ht-29): 4 nM
IC50 [32]: 4 nM
IC50 [12]: 4 nM
IC50 [33]: 24 nM
IC50 [13]: < 0.1 nM
IC50 [15]: < 0.1 nM
IC50 [7]: 6 nM
IC50 [16]: 0.2 nM
IC50 [18]: < 0.1 nM
IC50 [19]: 0.7 nM
IC50 [20]: 14 nM
IC50 [21]: < 10 nM

Mean IC50 [26]: 0.37 nM
Molecule: N-[(1E)-1-(5-methylpyrazin-2-yl)ethylidene]-3-azabicyclo[3.2.2]nonane-3-carbohydrazonothioic acid.chloro Cu(II)complex [listing 2 of 2 here]
IC50 ratio [3]: 495
Activity [23]: 17.7%
Activity [24]: 52.7%
Activity [25]: 19.9%
Activity [27]: 25.9%
Activity [28]: 53.1%
Activity [29]: 29.4%

IC50 [14]: 0.2 nM
IC50 [11]: 210 nM
IC50 [22]: 5 nM
Molecule: N-[(1E)-1-(6-methylpyrimidin-4-yl)ethylidene]-3-azabicyclo[3.2.2]nonane-3-carbohydrazonothioic acid.chloro Cu(II)complex [listing 1 of 2 here]
IC50 [30]: 2 nM
IC50 [31]: 15 nM
IC50 ([1]; ccrf-cem): 10 nM
IC50 ([2]; ht-29): 4 nM
IC50 [32]: 26 nM
IC50 [12]: 14 nM
IC50 [33]: 19 nM
IC50 [13]: 0.11 nM
IC50 [15]: < 0.1 nM
IC50 [16]: 3 nM
IC50 [18]: 0.2 nM
IC50 [19]: 0.84 nM
IC50 [21]: 15 nM

Mean IC50 [26]: 1 nM
Molecule: N-[(1E)-1-(6-methylpyrimidin-4-yl)ethylidene]-3-azabicyclo[3.2.2]nonane-3-carbohydrazonothioic acid.chloro Cu(II)complex [listing 2 of 2 here]
IC50 ratio [3]: 11.7
Activity [23]: 11.4%
Activity [24]: 59.2%
Activity [25]: 13.6%
Activity [27]: 21.7%
Activity [28]: 64.5%
Activity [29]: 21.5%
